Consider five compounds from ChEMBL document CHEMBL1138854, “Synthesis and antitumor activity of guanylhydrazones from 6-(2,4-dichloro-5-nitrophenyl)imidazo[2,1-b]thiazoles and 6-pyridylimidazo[2,1-b]thiazoles(1)” (2006).

The subject of one assay is NSCLC. The assay can be described thus: Antitumor activity against NSCLC cell lines of the NCI60 panel. The class given is functional. The following applies: Homo sapiens; for TGI: read-out: pTGI (converted). The method in brief:
(§1)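 Run by NCI in the 60-cell-line panel (details in Supporting Information). Highest concentration 10^-4 M unless noted (one case 10-2.6 M). Values expressed as -log molar concentration giving 50% growth inhibition (pGI50), total cytostasis (pTGI) or 50% cell kill (pLC50); only values >4.00 reported; mean graph midpoint is the calculated panel mean.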

Assay [1] can be described thus: Antitumor activity against breast cell lines of the NCI60 panel. It counts as functional. The following applies: Homo sapiens; for TGI: read-out: pTGI (converted). An outline of the steps: as §1
Assay [2] is described as follows: Antitumor activity against ovarian cell lines of the NCI60 panel. The class given is functional. The following applies: Homo sapiens; for TGI: read-out: pTGI (converted). The method in brief:
as §1

Assay [3] is described as follows: Antitumor activity against renal cell lines of the NCI60 panel. It counts as functional, Homo sapiens. The conditions noted are these: Homo sapiens, renal; for TGI: read-out: pTGI (converted). The method in brief: as §1
A short description of assay [4]: Antitumor activity against melanoma cell lines of the NCI60 panel. It counts as functional. The following applies: Homo sapiens; for TGI: read-out: pTGI (converted). The method in brief:
as §1

The nature of assay [5]: Antitumor activity against colon cell lines of the NCI60 panel. It counts as functional. The following applies: Homo sapiens; for TGI: read-out: pTGI (converted). An outline of the steps:
as §1

Assay [6] is described as follows: Antitumor activity against prostate cell lines of the NCI60 panel. The conditions noted are these: Homo sapiens; for TGI: read-out: pTGI (converted). The class given is functional. The method in brief:
as §1

Assay [7] in a line: Antitumor activity against leukemia cell lines of the NCI60 panel. It counts as functional. The following applies: Homo sapiens; for TGI: read-out: pTGI (converted). The method in brief:
as §1

Assay [8] can be described thus: Antitumor activity against CNS cell lines of the NCI60 panel. The class given is functional. The conditions noted are these: Homo sapiens; for TGI: read-out: pTGI (converted). An outline of the steps:
as §1

Broadly, the GI50 is the concentration giving 50% growth inhibition. High values mean less potent growth inhibition, low ones more potent growth inhibition. Turning to `N=C(N)N/N=C/c1c(-c2cc([N+](=O)[O-])c(Cl)cc2Cl)nc2sc(Cl)cn12`, the GI50 with NSCLC is 22.9 µM; in assay [1], 10.5 µM; in assay [2], 19.5 µM; in assay [3], 29.5 µM; in assay [4], 11.2 µM; in assay [5], 5.75 µM. Besides, the results for the GI50 in [6], in assay [7] and in assay [8] were 19.1 µM, 3.55 µM and 10.7 µM, respectively. Moreover, the TGI in the assay on NSCLC is 72.4 µM; in assay [1] it was 38.9 µM; in [2], 66.1 µM; in [3] it was 81.3 µM; in [4] it was 53.7 µM; in [5] it was 50.1 µM. The TGI is 93.3 µM in assay [6], 44.7 µM in assay [7] and 64.6 µM in assay [8].
`N=C(N)N/N=C/c1c(-c2cc([N+](=O)[O-])c(Cl)cc2Cl)nc2sccn12`: the GI50 in the assay with NSCLC is 1.78 µM; in [1], 2.82 µM; in assay [2] it was 1.86 µM; in assay [3] it was 2 µM; in [4] it was 1.58 µM; in assay [5], 1.02 µM. Moreover, the GI50 in assay [6] was 2.09 µM; in assay [7], 1.45 µM; in assay [8], 1.55 µM. The TGI is 3.47 µM in the assay on NSCLC; 6.03 µM in [1]; 3.55 µM in assay [2]; 3.02 µM in assay [4]; 2.14 µM in [5]; 4.27 µM in assay [7]. The TGI in [8] is 3.47 µM.
For `N=C(N)N/N=C/c1c(-c2ccccn2)nc2sc(Cl)cn12`, the GI50 in the assay on NSCLC was 8.71 µM; in [1], 8.91 µM; in [2] it was 7.08 µM; in assay [3] it was 7.94 µM; in assay [4] it was 7.76 µM; in assay [5], 7.08 µM. Also, the results for the concentration for 50% growth inhibition (GI50) in [6], in assay [7] and in [8] were 9.33 µM, 4.37 µM and 5.62 µM, respectively. Further, the TGI with NSCLC is 18.6 µM; in assay [1] it was 20.9 µM; in assay [2], 14.5 µM; in assay [3] it was 15.1 µM; in [4], 15.1 µM; in assay [5] it was 15.1 µM. Moreover, the TGI is 17.8 µM in assay [6], 13.2 µM in assay [7] and 11.5 µM in assay [8].
As for `Cc1cn2c(/C=N/NC(=N)N)c(-c3ccncc3)nc2s1`, the GI50 in the assay on NSCLC is 16.6 µM; in assay [1], 34.7 µM; in assay [2], 16.6 µM; in [3] it was 23.4 µM; in assay [4], 19.5 µM; in assay [5], 15.8 µM. The GI50 in assay [6] is 17.4 µM; in [7], 9.77 µM; in assay [8] it was 16.2 µM. The TGI is 33.1 µM in the assay with NSCLC; 47.9 µM in assay [1]; 34.7 µM in assay [2]; 42.7 µM in assay [3]; 39.8 µM in [4]; 34.7 µM in assay [5]. In addition, the TGI in assay [6] is 32.4 µM; in assay [7] it was 28.2 µM; in assay [8], 30.9 µM.
Turning to `CCc1cn2c(/C=N/NC(=N)N)c(-c3cc([N+](=O)[O-])c(Cl)cc3Cl)nc2s1`, the GI50 in the assay on NSCLC is 1.7 µM; in [1] it was 1.66 µM; in [2], 1.58 µM; in assay [3], 1.51 µM; in [4], 1.51 µM; in [5] it was 1.38 µM. Moreover, the GI50 was 1.58 µM in assay [6], 0.933 µM in assay [7] and 1.45 µM in assay [8]. Besides, the TGI with NSCLC was 3.16 µM; in assay [1], 4.27 µM; in assay [2] it was 3.09 µM; in assay [4], 2.82 µM; in [5] it was 2.95 µM; in assay [6], 3.09 µM. Further, the figures for the TGI in assay [7] and in assay [8] were 3.24 µM and 2.82 µM, respectively.
